Source: ChEMBL document CHEMBL1153736, “Application of ring-closing metathesis macrocyclization to the development of Tsg101-binding antagonists” (Bioorg Med Chem Lett, 2010)
Numbered stars: 1 amine (or outer) side, 2 acyl side, 3 side chain; on linkers, the order of the positions; unused ones are H or OH. Bridge positions count the residues as written; N and C are the ends. Square brackets hold non-standard residues; d marks the D form. Peptide text beside a SMILES is read from it. * marks the point of attachment. Fluorescein(5-NHCS) = O=C1OC2(c3ccc(O)cc3Oc3cc(O)ccc32)c2cc(NC(=S)*)ccc21; X3 = O=C(CN(CCCCCCC=[*:3])[*:1])[*:2]; X5 = O=C(CN(CCCCCC=[*:3])[*:1])[*:2]; X2 = O=C(CN(CC=[*:3])[*:1])[*:2]; NAllylGly = C=CCNCC(=O)O; Ava = NCCCCC(=O)O

How the values were obtained:
[1] = biological target: T1, Tumor susceptibility gene 101 protein (Homo sapiens, UniProt Q99816); test: Binding affinity to ubiquitin E2 variant domain of human Tsg101 by fluorescent anisotropy
T1 sequence (Q99816 whole entry): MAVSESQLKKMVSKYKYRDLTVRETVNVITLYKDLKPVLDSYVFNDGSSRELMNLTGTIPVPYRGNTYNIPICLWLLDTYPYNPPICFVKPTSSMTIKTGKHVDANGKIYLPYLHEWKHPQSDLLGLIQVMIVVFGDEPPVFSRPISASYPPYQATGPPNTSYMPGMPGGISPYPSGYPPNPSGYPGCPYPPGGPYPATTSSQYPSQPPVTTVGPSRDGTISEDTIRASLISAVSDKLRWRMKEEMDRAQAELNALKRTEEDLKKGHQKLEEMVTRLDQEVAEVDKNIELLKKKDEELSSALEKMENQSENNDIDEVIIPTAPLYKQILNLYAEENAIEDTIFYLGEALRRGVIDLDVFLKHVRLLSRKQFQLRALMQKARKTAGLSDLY

[2] = test system: HeLa; test: Cellular uptake in human HeLa cells assessed as fluorescence intensity by FACS analysis relative to control; format: ADME, cell-based; conditions: in the assay text read “fluorescence microscopy” for “FACS analysis”
How it was run: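 Uptake of FITC-tagged peptide-peptoid hybrids was measured by fluorescence microscopy. The value is the average fluorescence intensity of treated cells, quantified from at least 20 cells taken from 4–6 fields, each field holding about 5 cells.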

SMILES: C=CCN(CC(=O)N1CCC[C@H]1C(=O)N[C@H](C(=O)N[C@@H](C)C(=O)N1CCC[C@H]1C(=O)N1CCC[C@H]1C(=O)N(CC=C)CC(=O)N[C@@H](CCC(=O)O)C(N)=O)[C@@H](C)O)C(=O)[C@@H]1CCCN1C(=O)CCCCNC(=S)Nc1ccc2c(c1)C1(OC2=O)c2ccc(O)cc2Oc2cc(O)ccc21 ({Fluorescein(5-NHCS)-Ava}-P[NAllylGly]PTAPP[NAllylGly]E-NH2)
- Kd [1]: 590 µM
- Drug uptake [2]: 74%

SMILES: C[C@@H]1NC(=O)[C@H]([C@@H](C)O)NC(=O)[C@@H]2CCCN2C(=O)[C@H](CCC(=O)O)NC(=O)CN(C(=O)CCCCNC(=S)Nc2ccc3c(c2)C2(OC3=O)c3ccc(O)cc3Oc3cc(O)ccc32)C/C=C\CCCCCCN(CC(=O)N[C@@H](CCC(=O)O)C(N)=O)C(=O)[C@@H]2CCCN2C(=O)[C@@H]2CCCN2C1=O ({Fluorescein(5-NHCS)-Ava}-[X2]EPTAPP[X3]E-NH2; staple (Z) 1-8)
- Kd [1]: > 500 µM

SMILES: C[C@@H]1NC(=O)[C@H]([C@@H](C)O)NC(=O)[C@@H]2CCCN2C(=O)CN(C(=O)[C@@H]2CCCN2C(=O)CCCCNC(=S)Nc2ccc3c(c2)C2(OC3=O)c3ccc(O)cc3Oc3cc(O)ccc32)CCCCC/C=C\CN(CC(=O)N[C@@H](CCC(=O)O)C(N)=O)C(=O)[C@@H]2CCCN2C(=O)[C@@H]2CCCN2C1=O ({Fluorescein(5-NHCS)-Ava}-P[X5]PTAPP[X2]E-NH2; staple (Z) 2-8)
- Kd [1]: > 500 µM

SMILES: C[C@@H]1NC(=O)[C@H]([C@@H](C)O)NC(=O)[C@@H]2CCCN2C(=O)[C@H](CCC(=O)O)NC(=O)CN(C(=O)CCCCNC(=S)Nc2ccc3c(c2)C2(OC3=O)c3ccc(O)cc3Oc3cc(O)ccc32)CCCCC/C=C/CN(CC(=O)N[C@@H](CCC(=O)O)C(N)=O)C(=O)[C@@H]2CCCN2C(=O)[C@@H]2CCCN2C1=O ({Fluorescein(5-NHCS)-Ava}-[X5]EPTAPP[X2]E-NH2; staple (E) 1-8)
- Kd [1]: > 500 µM

SMILES: C[C@@H]1NC(=O)[C@H]([C@@H](C)O)NC(=O)[C@@H]2CCCN2C(=O)[C@H](CCC(=O)O)NC(=O)CN(C(=O)CCCCNC(=S)Nc2ccc3c(c2)C2(OC3=O)c3ccc(O)cc3Oc3cc(O)ccc32)CCCCC/C=C\CN(CC(N)=O)C(=O)[C@H](CCC(=O)O)NC(=O)[C@@H]2CCCN2C(=O)[C@@H]2CCCN2C1=O
- Kd [1]: > 500 µM
